Bioassay records deposited in PubChem by several laboratories.
Only some compounds are listed: those with a hit (about 4.3% of all), similar ones and a draw of the others.
Rin1-Abl PPI inh = blocks binding of human Rin1 to Abl; actives 0.4% (n = 360,000); P00519+Q13671; TR-FRET Rin1/Abl binding, biochemical; inhibition, % at 7.35 µM; AID 588664; in the data active means inhibition above about 5%, passing the limit was not always enough
UBC9 SUMO inh = blocks human SUMOylation mediated by UBC9 | P63279 | HTRF SUMOylation assay, SAE1/SAE2 + UBC9, in vitro | inhibition, % at 35 µM | actives 0.36% (n = 290,000); in the data active means inhibition above about 50%, passing the limit was not always enough
UBC13 polyUb = inhibitors of human UBC13 polyubiquitin chain formation; P61088; TR-FRET; inhibition, % at 20 µM; actives 0.47% (n = 330,000); AID 485273; in the data active means inhibition above about 45%, passing the limit was not always enough
ALR H2O2 inh = human ALR oxidase inhibition via reduced H2O2; P55789; inhibition, % (concentration not given with the values); AID 485317; purified ALR, DTT oxidation, H2O2 HRP-luminol luminescence; actives 3.8% (n = 290,000);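 active means mean replicate inhibition above about 79%, with every replicate also reaching it, limit read from the data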
PREPL inhibitor = inhibits the human prolyl oligopeptidase-like enzyme. recombinant PREPL, fluorescence polarization activity-based probe. Q4J6C6. AID 2751. actives 0.68% (n = 320,000). inhibition, % at 5.96 µM; in the data active means inhibition above about 43%;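 further: 0% = enzyme with DMSO and 100% = wells lacking enzyme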
RBBP9 inhibitor = inhibitors of human serine hydrolase RBBP9. O75884. recombinant RBBP9, FP-Rh probe fluorescence polarization. inhibition, % at 7.94 µM. actives 0.2% (n = 220,000);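 active means inhibition above the campaign mean of all tested compounds plus 3 SD, cut at about 14% in these data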;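 further: plate controls were DMSO wells with RBBP9 for no effect and wells lacking RBBP9 protein for full effect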
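Assay system: recombinant human RBBP9; Reagent: Serine-hydrolase probe FP-Rh, 375 nM pre-mixing; Doses: 7.94 µM single dose, 0.794% DMSO; Incubation: 30 min then 45 min, 25 °C; Detection: fluorescence polarization (mP), excitation 525 nm, emission 598 nm; Evaluation: percent inhibition from mP, scaled between DMSO and no-protein wells.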
* hit, by the source's call; / = not tested or not shown.

SMILES | Rin1-Abl PPI inh | UBC9 SUMO inh | UBC13 polyUb | ALR H2O2 inh | PREPL inhibitor | RBBP9 inhibitor
COc1c(Cl)cc(Cl)cc1C(=O)Nc1ccc(NC(C)=O)cc1 | 3.0 | 2.3 | -5.5 | / | 2.1 | -4.9
NS(=O)(=O)c1ccc(CNC(=O)c2cc(=O)c3ccccc3o2)cc1 | -2.0 | 15.7 | 8.1 | -1.0 | -19.4 | /
Cc1ccc(-c2cc(-c3n[nH]c(=S)n3C)c3ccccc3n2)cc1 | 0.2 | -6.7 | -26.3 | 97.0* | 0.0 | -5.8
CCOc1ccc(CCNC(=O)CS(=O)Cc2nc(-c3ccccc3Cl)oc2C)cc1OCC (centres undefined) | 1.4 | 4.4 | -6.9 | 98.6* | 14.0 | /
CCC(=O)Nc1ccc2oc(-c3cccnc3)nc2c1 | -1.1 | 46.6 | 14.3 | -10.0 | -15.8 | -9.6
C[C@H](NC(=O)c1ccco1)C(=O)Nc1cc(S(=O)(=O)N2CCCC2)ccc1OCC(F)(F)F | -0.5 | / | 2.0 | -0.1 | 6.8 | /
COc1ccc(OCCCC(=O)NCCc2nc3ccccc3[nH]2)cc1 | 2.5 | 5.2 | 0.6 | -25.4 | 9.0 | -2.4
COc1ccc(S(=O)(=O)N2CCCC2=O)cc1N(C)S(C)(=O)=O | -1.1 | 3.6 | -1.9 | 3.8 | / | /
Oc1ccc(N=Nc2ccccc2)o1 | -0.7 | -0.3 | 1.6 | 33.9 | 5.1 | /
CC1(C)Cc2c(sc3[nH]c(=S)n(Cc4ccco4)c(=O)c23)CO1 | -14.5 | 23.0 | 33.3 | 98.3* | -2.3 | -13.4
C=CCn1c(SCC(=O)Nc2ccc(NC(=O)c3ccco3)c(OC)c2)nnc1-c1ccncc1 | -4.3 | 14.9 | -25.8 | 99.1* | 22.2 | -3.6
Cc1nc(N/C(N)=N/S(=O)(=O)c2ccc([N+](=O)[O-])cc2)nc2ccccc12 | 0.5 | -6.0 | -10.6 | -4.9 | 6.2 | -9.8
CCN(Cc1ccncc1)C(=O)c1cccc(S(=O)(=O)N2CCCCC2)c1 | 3.1 | / | -3.6 | -3.9 | 12.2 | /
CN(Cc1ccccc1)c1ncc(C=O)s1 | -1.6 | 0.7 | -6.0 | -5.7 | -5.3 | -1.1
CS(=O)(=O)c1ccc2nc(NC(=O)c3ccc(NS(=O)(=O)c4ccc(F)c(F)c4)cc3)sc2c1 | -3.5 | 10.5 | 14.3 | 3.8 | -5.9 | -21.8
O=C(O)Cn1cc(/C=c2/sc3nc4ccccc4n3c2=O)c2ccccc21 | 0.7 | 19.1 | -27.0 | 98.7* | 19.2 | 3.2
COc1cc(O)c(C(CC(=O)N2CCCC2)c2ccc(N(C)C)cc2)c(OC)c1 (centres undefined) | -0.3 | 2.9 | 6.7 | 98.2* | -1.7 | /
CCOC(=O)c1ccc(NC(=O)CSc2nnc(CNC(=O)c3c(F)cccc3Cl)o2)cc1 | 1.7 | -1.1 | 1.9 | 99.4* | 13.2 | -0.3
Cc1ccc(-c2csc(NC(=O)C[n+]3cc(-c4ccccc4)n4c3CCC4)n2)cc1 | -4.2 | 3.0 | 44.6 | 6.8 | -7.9 | -4.2
Cc1noc(NS(=O)(=O)c2ccc(NC(=O)C(Cl)(Cl)Cl)cc2)c1C | 6.0 | -10.5 | -8.5 | 20.9 | 8.4 | /
Cn1nccc1NC(=O)Nc1cccc(Br)c1 | -1.2 | 65.2* | 2.2 | -2.2 | 5.8 | /
CCCCN(C=O)c1c(CC)nc2ccc(C(=O)N(C)Cc3ccco3)cn12 | -5.9 | / | / | / | / | /
CC(C)(C)c1ccc(NC(=S)NCCc2ccccn2)cc1 | 0.2 | 14.6 | 2.0 | 97.9* | 13.5 | 0.8
CN(C)Cc1c(C(=O)N/N=C/CCc2ccccc2)nnn1-c1nonc1N | 0.9 | -2.2 | -5.9 | / | 13.8 | /
COc1ccc(S(=O)(=O)N2CCOCC2)cc1NC(=O)c1ccc(SC)cc1OC | 2.3 | / | / | / | / | /
SMILES | Rin1-Abl PPI inh | UBC9 SUMO inh | UBC13 polyUb | ALR H2O2 inh | PREPL inhibitor | RBBP9 inhibitor
CCOC(=O)c1ccc(S(=O)(=O)NNC(=O)c2cccc(N(C)C)c2)cc1 | 0.5 | 20.2 | -1.4 | 82.1* | -12.7 | 1.4
CC(NC(=O)c1ccccc1)C(=O)N/N=C/c1ccc(O)cc1 (centres undefined) | -3.6 | 10.8 | -2.3 | 99.2* | 7.2 | -1.4
Cc1[nH]c2ccccc2c1CCCO | / | 22.9 | / | 98.8* | / | -7.8
COc1ccc(NC2=C(C(C)=O)C(c3ccc(N(C)C)cc3)C(C(C)=O)C(C)(O)C2)cc1 (centres undefined) | -2.4 | 9.0 | -15.6 | 91.2* | 15.5 | -2.4
c1ccc(-c2cnnc(SCc3cn4cccnc4n3)n2)cc1 | -2.3 | 33.1 | -5.5 | 18.9 | 19.0 | -3.8
Cn1c(=O)oc2cc(S(=O)(=O)N3CCOCC3)ccc21 | 4.2 | 11.5 | -1.6 | 2.4 | 3.4 | -3.2
Cc1ccccc1NC(=S)c1ccc2ccccc2n1 | 8.2 | -9.6 | -9.5 | -3.2 | 2.5 | /
Cc1nc2c3ccccc3nc(NNC(=O)CCC(=O)NC3CCCC3)n2n1 | -1.2 | -2.3 | 4.0 | 78.5* | 3.5 | -3.1
CCOC(=O)c1sc(NC(=O)CSc2nccn2C)nc1C | 1.6 | 15.2 | 6.8 | 98.0* | 0.8 | /
Cc1ccc2nc(-c3ccncc3)c(Nc3ccccc3)n2c1 | -2.0 | 5.5 | 16.4 | 2.7 | -8.7 | -3.9
COc1cc(/C=N/N2CCCCC2)cc(OC)c1O | 1.1 | -2.9 | -4.1 | 99.3* | 7.9 | /
CN(C)c1ccc(/C=N/Nc2cccc(C(=O)O)c2)cc1 | -3.7 | 5.1 | 3.8 | 98.6* | 4.0 | /
CN1CCN(Cc2c(O)ccc3occ(C(=O)c4ccccc4)c23)CC1 | 5.8 | -12.9 | 3.0 | 9.3 | 11.4 | 4.7
CN(C)C(=O)CSc1nc(-c2cccs2)c(-c2cccs2)[nH]1 | -6.7 | -3.6 | -7.2 | 98.8* | -1.1 | /
CCCCN(C(=O)c1ccc(Br)o1)C1CCS(=O)(=O)C1 (centres undefined) | 5.1 | / | -3.4 | 5.3 | 6.5 | /
CCOC(=O)C1=C(O)/C(=C\c2ccc(O)c(OCC)c2)N=C1C | 2.9 | -7.4 | -29.7 | 95.3* | 2.8 | -4.2
O=C(O)c1cnc(-c2ccccc2)nc1Sc1ccc(Cl)cc1 | 1.9 | 5.7 | -21.0 | / | 18.6 | -11.3
CCOC(=O)C(C)Sc1nnc2c3ccccc3n(C)c2n1 (centres undefined) | -4.9 | 9.4 | 0.5 | 3.4 | 7.8 | /
Cc1ccc(-n2c(Cc3noc4ccccc34)n[nH]c2=S)cc1 | -3.0 | 16.0 | -0.7 | 41.1 | 10.2 | -6.5
COc1cc(/C=N/NC(=S)NCCN2CCOCC2)cc(OC)c1O | -5.2 | -3.0 | -0.1 | 99.1* | 1.9 | -8.4
COc1ccc(S(=O)(=O)N/N=C(/C)c2ccncc2)c(OC)c1 | -0.5 | -4.5 | 14.9 | 81.2* | -2.1 | /
COc1ccccc1CNCC(=O)Nc1ccc(N2CCOCC2)cc1 | 1.2 | 10.9 | -0.1 | 99.0* | 10.5 | -7.6
CNC(=O)COC(=O)c1cc(-c2ccco2)nc2ccccc12 | -4.6 | 62.8* | 9.0 | 10.4 | 14.9 | 3.5
Nn1c(=S)[nH]nc(Cc2ccc(O)cc2)c1=O | -1.7 | -0.4 | -20.6 | 80.2* | -4.7 | -4.1
